Read-outs that look alike come from different tables or passages of the source.
Columns and labels:
[1] = tested on: PTH secretion from parathyroid glands; test: Ex vivo parathyroid gland culture: PTH secretion and Ca2+ set-point; assay type: cell-based, mouse
Procedure, shortened: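 Glands from 4-week-old wild-type C57/B6 mice, incubated sequentially with rising test compound (0.01 nM–50 µM) at 0.75 mM [Ca2+]e for dose-response. For set-point, 50 or 500 nM compound under rising [Ca2+]e. PTH secretion rate per gland per hour was normalized between vehicle basal rate (0.5 mM) and rate at 3.0 mM. Set-point is the [Ca2+]e suppressing 50% of Ca-suppressible secretion. n = 8 gland groups, mean ± SEM.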

serum PTH = test: Serum PTH after subcutaneous injection; assay type: in vivo, C57/B6 mice; conditions: WT B6 mice
Procedure, shortened: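 Wild-type B6 mice given subcutaneous injections. Serum PTH was followed over 8 h after 1 mg/kg or 10 mg/kg. Dose comparison used serum PTH sampled 30 min after injection at several doses. n = 10 mice per dose, n = 5 at 10 mg/kg. Reference compound doses were corrected for molecular weight to match molar amounts. Unpaired Student's t-test.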

[2] = plasma, 3 mg/kg subcutaneous, CD-1 mice
[3] = for duration of significantly lowered serum calcium / lowest level of serum calcium: 3 mg/kg subcutaneous; for lowest level of serum calcium: from 2.2 mM
in vivo = conditions: male, CD-1, mouse, sc, 3 mg/kg
[4] = 1 mg/kg (3.1 µmol/kg, equimolar) subcutaneous

| Cmax [2] [nM] | time of Cmax [2] [min] | duration of significantly lowered serum calcium [3] | lowest level of serum calcium [3] [mM] | Cmax (in vivo) [ng/mL] | IC50 ([1]; Mus musculus, read-out: IC50 in suppressing PTH secretion) [nM] | hypocalcemic action ([3]; 3.1 µmol/kg (~1 mg/kg) subcutaneous) | SMILES | calcium set point for PTH secretion ([1]; PAM at 50 nM, vehicle 1.47 mM) [mM] | calcium set point for PTH secretion ([1]; PAM at 500 nM, vehicle 1.5 mM) | suppression of PTH secretion (serum PTH) (serum PTH; [4]) | suppression of PTH secretion (serum PTH) (serum PTH; 10 mg/kg (31 µmole/kg) subcutaneous) |
| --- | --- | --- | --- | --- | --- | --- | --- | --- | --- | --- | --- |
| 150 | 15 | more than 8 hrs | 1.7 | 58.9 | – | – | C[C@@H](NCCCc1cccc(C(F)(F)F)c1)c1cccc2ccccc12 [cinacalcet] | 1.23 | ~ 0.94 mM | less effective | fully suppress |
| – | 60 | more than 8 hrs | 1.6 | – | 998 | particularly robust | C[C@@H](N[C@H]1CCN(c2ccc(CC(=O)O)cc2)C1)c1cccc2ccccc12 [evocalcet] | 1 | 0.76 mM | fully suppress | – |
